Results from article PMC11605122 (Nature Communications, 2024).

Columns and labels:
[1] = plasma/serum FGF21; assay type: in vivo, mouse; settings: DIO mice, G49
Summary of the method: (§1)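 Plasma ALT was read with Reflotron strips and plasma TGs by colorimetric assay. Serum FGF21 and plasma adiponectin and insulin were measured by ELISA.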

[2] = system: mouse adipocytes from eWAT; test: lipolysis; assay type: cell-based; settings: isolated adipocytes from eWAT, 500 nM G49, 4 h
[3] = system: primary mouse hepatocytes; test: FGF21 release and gene expression in primary hepatocytes; assay type: cell-based; settings: 500 nM G49, 16 h
Summary of the method: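 Primary hepatocytes came from non-fasted male C57BL/6J mice fed HFD for 12 weeks, with or without in vivo treatment, by two-step collagenase perfusion. Cells were spun at 60 × g, purified on isotonic Percoll (1:1) at 230 × g and seeded on collagen. They were cultured 24 h at 37 °C, 5% CO2 before exposure to the test compound.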

[4] = system: eWAT, iWAT, BAT; test: PKA Thr197 and HSL Ser660 phosphorylation; assay type: in vivo, mouse; settings: DIO mice, G49
Summary of the method: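 Tissue lysates were cleared twice at 98,560 × g for 40 min at 4 °C; protein was measured by BCA. After transfer, loading was checked with Ponceau. Membranes were blocked with 6% skimmed milk in TBS-0.05% Tween-20 for 2 h at RT, then incubated with primary antibodies overnight at 4 °C.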

[5] = system: POMC neurons, arcuate nucleus; test: cFos-positive POMC neurons in ARC; assay type: in vivo, mouse; settings: DIO mice
Summary of the method: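 Brain slices were blocked 2 h at RT in PBS with 1% BSA and 0.1% Triton X-100. They were incubated overnight at 4 °C with anti-POMC and anti-c-Fos, then with secondary antibodies in 1% BSA/PBS for 2 h at RT, protected from light.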

[6] = plasma adiponectin; assay type: in vivo, mouse; settings: DIO mice, 24 h post-injection
Summary of the method: as §1

[7] = cumulative food intake; assay type: in vivo, mouse; settings: DIO mice, H + G49, 72 h, versus vehicle
[8] = system: brown adipocytes; test: brown adipocytes treated with serum of G49-treated mice; assay type: cell-based, mouse; settings: serum from mice receiving G49 for 72 h
Summary of the method: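 Brown preadipocytes were immortalised by retroviral SV40 Large T (20% FBS, 8 μg/mL polybrene, 48 h) at 70–80% confluence. Differentiation began with 2 days in induction medium (0.5 μM dexamethasone, 0.5 mM IBMX, indomethacin, 1 μM rosiglitazone).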

[9] = liver histology; assay type: in vivo, mouse; settings: DIO mice
[10] = gene expression in mouse tissues/SVF; assay type: in vivo
[11] = plasma TGs; assay type: in vivo, mouse; settings: DIO mice, G49, time course
Summary of the method: as §1

[12] = fatty acid oxidation in liver tissue; assay type: in vivo, mouse; settings: DIO mice, G49, 72 h
Summary of the method: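 Frozen liver (30 mg) was homogenised in cold STE buffer (25 mM Tris-HCl, sucrose, 1 mM EDTA, pH 7.4), sonicated 10 s and spun at 420 × g for 10 min at 4 °C. The supernatant was used for the oxidation reaction. Radioactive acid-soluble metabolites were counted by scintillation and expressed as nmol/g liver/h.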

[13] = system: brown adipocytes; test: lipolysis in brown adipocytes; assay type: cell-based, mouse; settings: G49, brown adipocytes, 500 nM, 4 h
[14] = system: liver Cd11b+Ly6g+ cells; test: liver neutrophils; assay type: in vivo, mouse; settings: DIO mice, G49
Summary of the method: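 Liver non-parenchymal cells underwent ACK red-cell lysis (5 min, RT) and were washed in HBSS. They were stained 20 min at RT with CD45-FITC, CD11b-PECy7 and Ly6G-PE, then acquired on a FACSCanto II.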

[15] = body weight, HFD-fed; assay type: in vivo, mouse
[16] = plasma insulin; assay type: in vivo, mouse; settings: DIO mice
Summary of the method: as §1

## HSQGTFTSDYSKYLEEEAVRLFIC (40 kDa PEG) WLMNT-amide acetate salt [G49]
[1]
  liver Fgf21 expression and FGF21 plasma levels: reached significant increases at 12 h post-first G49 dose
[2]
  glycerol and FFA release: increased glycerol and FFA release
[3]
  FGF21 release and Sir2 expression: increased FGF21 levels released to the culture medium and Sir2 expression
[4]; BAT
  PKA/HSL phosphorylation (lipolytic molecular signature): not in brown adipose tissue (BAT)
[4]; iWAT
  PKA/HSL phosphorylation (lipolytic molecular signature): also found in iWAT
[5]; G49, 1 week
  activated POMC neurons, 1 week: percentage of activated POMC neurons was reduced
[5]; G49, after first injection
  cFos-positive POMC neurons, early: increase in cFos-positive POMC neurons
[6]
  plasma adiponectin, early: increase in adiponectin was observed as early as 24 h post-injection
[7]
  inhibition of cumulative food intake: 28.30 ± 2.61%
[8]
  Ucp1 mRNA and UCP1 protein: increased Ucp1 mRNA and UCP1 protein levels
[9]; G49 + ATGLi, 6 h
  hepatic lipid overload: absent in mice co-treated with ATGLi
[9]; G49, 6 h
  lipid accumulation, liver sections: an increase in lipid accumulation
[10]; DIO mice, G49
  hepatic Cpt1a and Ppara mRNAs: concomitant increase in hepatic Cpt1a and Ppara mRNAs
[10]; DIO mice, G49 + ATGLi, 6 h
  hepatic Srebf1 and Fasn mRNA: Srebf1 and Fasn mRNAs were reduced
[10]; DIO mice, G49 + ATGLi, 72 h
  liver Fgf21 mRNA upregulation: G49-mediated Fgf21 mRNA upregulation in the liver was also abolished
[10]; DIO mice, G49 + GCGRant, 6 h
  hepatic Fasn and Srebf1 mRNA: reduced by the presence of GCGRant
[10]; DIO mice, G49, 1 week
  thermogenic-related genes in BAT: increase in thermogenic-related genes (Cpt1b, Dio2, CoxIVi1, Ucp1, Th, Fgf21)
[10]; DIO mice, G49 with blockade of GCGR
  Th mRNA in BAT: maintained G49-mediated increase in Th mRNA levels
[10]; FGF21Alb-KO mice, G49, 72 h
  Fgf21 mRNA in BAT: Fgf21 mRNA upregulation was not observed in BAT
  Fgf21 mRNA in eWAT and iWAT: Fgf21 mRNA levels were upregulated in eWAT and iWAT
[10]; SVF of eWAT, G49, 6 h and 24 h
  Th and cytokine mRNA in SVF: an increase of Th mRNA at 6 h and a peak of Il14, Il10, and Il13 that declined at 24 h post-G49 treatment
[10]; eWAT, G49, 1 week
  angiogenesis and beiging-related genes: Increases in angiogenesis (Vegf) and beiging-related genes (Cidea, Prdm16, CoxIVi1, Ucp1, Th, Cpt1a)
[10]; eWAT, G49, 6 h
  M2 markers and Th mRNA: upregulated mRNA levels of M2 markers (Arg1, Il10, Tgfb) as well as Th
[10]; eWAT, G49, 6 h and day 7
  Acta2, Tgfb, Mmp9 mRNA: transient increase in Acta2, Tgfb, and Mmp9 mRNA levels that declined at day 7
[10]; liver, DIO mice, G49, 6 h
  Srebf1 and Fasn mRNA: both were elevated at 6 h post-G49 treatment
[11]
  circulating TGs: reached maximal levels at 24 h and decreased to basal levels at 48 h post-G49 treatment
[12]
  hepatic fatty acid oxidation: concomitant increase in hepatic Cpt1a and Ppara mRNAs (Fig. 3J) and fatty acid oxidation (FAO)
[13]
  lipolysis: up-regulated lipolysis
[14]
  hepatic neutrophil infiltration: an increase in hepatic neutrophil infiltration
[15]; Adipoq−/− DIO mice, G49, 3–7 days
  body weight: body weight stabilized in the period of 3–7 days in Adipoq^−/− mice
[15]; DIO female mice, G49, 1 week
  body weight: Body weight loss in the absence of a reduction in cumulative food intake
[15]; DIO mice, G49 + Ex9-39 + GCGRant
  body weight: failed to decrease body weight in the presence of both antagonists
[15]; DIO mice, G49 without ATGLi, 72 h
  body weight loss: 11.8 ± 0.51%
[15]; DIO mice, G49 without antagonist, day 7 (antagonist experiment)
  body weight loss: 23.2 ± 1.45%
[15]; FGF21Alb-KO mice, HFD, G49, 3–7 days
  body weight: body weight stabilized in G49-treated FGF21^Alb-KO mice in the period of 3–7 days
[15]; UCP1−/− mice, HFD, G49, beyond 72 h
  body weight: did not lose weight beyond this time-point
[15]; lean mice, G49
  effect in lean mice: mild and changes were found only in the short-term body weight loss, the early lipolytic response and the reduction of eWAT
[15]; male DIO mice, G49 20 nmol/kg, 1 week
  body weight loss: 6.9 ± 0.89%
[15]; male mice, normal cycle, G49, 1 week
  body weight loss: 16.1 ± 0.72%
[15]; male mice, reversed light/dark cycle, G49, 1 week
  body weight loss: 20.1 ± 0.49%
[16]; G49 + ATGLi, 6 h
  plasma insulin: plasma insulin was partly reduced
[16]; G49 + Ex9-39, 6 h
  peak in insulin secretion: Ex9-39 totally abolished this increase
[16]; G49 + GCGRant, 6 h
  peak in insulin secretion: partially blocked by the GCGRant
[16]; G49, 6 h
  plasma insulin, early: a rise in plasma insulin
